Our source for the IC50 values is ChEMBL document CHEMBL3861950, “Design, synthesis and evaluation of novel 19F magnetic resonance sensitive protein tyrosine phosphatase inhibitors” (Medchemcomm, 2016).

Assay [1] has as its target T1, Tyrosine-protein phosphatase non-receptor type 1 (Homo sapiens, UniProt P18031).
T1 sequence (P18031 whole entry): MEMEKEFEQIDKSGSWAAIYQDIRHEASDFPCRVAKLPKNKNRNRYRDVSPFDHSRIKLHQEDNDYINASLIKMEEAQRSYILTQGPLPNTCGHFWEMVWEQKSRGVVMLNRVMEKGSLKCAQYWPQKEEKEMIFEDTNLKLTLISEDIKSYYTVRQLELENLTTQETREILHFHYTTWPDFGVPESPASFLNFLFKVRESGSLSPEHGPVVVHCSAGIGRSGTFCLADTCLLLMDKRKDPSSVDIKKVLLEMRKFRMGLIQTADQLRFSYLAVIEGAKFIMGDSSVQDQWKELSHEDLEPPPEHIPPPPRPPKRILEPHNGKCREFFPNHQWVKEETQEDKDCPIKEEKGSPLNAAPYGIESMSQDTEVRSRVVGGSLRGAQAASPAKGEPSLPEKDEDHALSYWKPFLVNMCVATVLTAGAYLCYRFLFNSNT
As to the kind of experiment: Inhibition of recombinant PTP1B (unknown origin) using pNPP as substrate by spectrophotometric method. In short, it runs like this:
(§1)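 Recombinant PTP prepared in-house, assayed with pNPP substrate in 50 mM 3,3-dimethylglutarate buffer pH 7.0 containing 1 mM EDTA and 150 mM NaCl at 25 °C, in 96-well format. p-Nitrophenol product was quantified by absorbance at 405 nm. Non-enzymatic pNPP hydrolysis was corrected using a no-enzyme control.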

Assay [2] concerns the target T2, Tyrosine-protein phosphatase non-receptor type 22 (Homo sapiens, UniProt Q9Y2R2).
T2 sequence (Q9Y2R2 whole entry): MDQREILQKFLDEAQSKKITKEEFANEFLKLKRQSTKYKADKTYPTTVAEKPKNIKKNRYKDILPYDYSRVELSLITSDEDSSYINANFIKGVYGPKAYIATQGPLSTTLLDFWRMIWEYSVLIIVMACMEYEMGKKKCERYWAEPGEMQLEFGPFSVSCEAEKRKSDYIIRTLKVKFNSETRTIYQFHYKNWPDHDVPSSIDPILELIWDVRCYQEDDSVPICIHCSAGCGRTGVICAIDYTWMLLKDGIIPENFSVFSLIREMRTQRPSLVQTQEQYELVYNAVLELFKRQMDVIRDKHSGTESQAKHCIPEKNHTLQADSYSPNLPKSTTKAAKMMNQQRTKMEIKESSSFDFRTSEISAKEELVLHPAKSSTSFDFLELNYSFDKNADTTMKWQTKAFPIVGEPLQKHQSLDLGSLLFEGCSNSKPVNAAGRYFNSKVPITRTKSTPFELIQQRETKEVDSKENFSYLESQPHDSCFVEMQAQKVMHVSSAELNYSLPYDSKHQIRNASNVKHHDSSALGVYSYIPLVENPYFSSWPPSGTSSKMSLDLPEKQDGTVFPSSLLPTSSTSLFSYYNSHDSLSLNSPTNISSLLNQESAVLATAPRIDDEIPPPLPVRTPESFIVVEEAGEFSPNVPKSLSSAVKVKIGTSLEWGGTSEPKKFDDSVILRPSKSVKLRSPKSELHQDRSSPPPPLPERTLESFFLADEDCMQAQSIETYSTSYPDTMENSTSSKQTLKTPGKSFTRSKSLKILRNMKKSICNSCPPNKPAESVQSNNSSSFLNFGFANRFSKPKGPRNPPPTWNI
As to the kind of experiment: Inhibition of recombinant LYP (unknown origin) using pNPP as substrate by spectrophotometric method. In short, it runs like this:
as §1

Each structure is given as a SMILES string.

The term IC50 denotes the concentration at which inhibition is half-maximal.

Consider `Cc1ccc(S(=O)(=O)NNC(=O)COc2ccc3cc(C(O)(C(F)(F)F)C(F)(F)F)c(O)cc3c2)cc1`, for which the figures for the IC50 in assay [1] and in assay [2] were > 20 µM and 15.4 µM, respectively.
